Data on 38 compounds can be found in ChEMBL document CHEMBL1122270, “N-(4-substituted-thiazolyl)oxamic acid derivatives, a new series of potent, orally active antiallergy agents” (1983).

Type in all cases: functional
Test [1] relates to Rattus norvegicus. The experiment in a line: Antiallergic activity by rat passive cutaneous anaphylaxis (PCA) assay when administered per orally. The note with it: po. Summed up:
(§1)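 Rats were passively sensitized intradermally with diluted reaginic anti-ovalbumin serum 24 h before challenge. Compound was suspended in 1% acacia and dosed by oral feeding needle at 1 mL/kg. After 20-30 min, rats were challenged with 0.02 mg ovalbumin in 0.5 mL 2% Evans Blue. Blued areas were measured 30 min after challenge. Six rats per dose; ED50 is 50% area reduction from control, with 95% confidence limits.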

For test [2], the system named is Rattus norvegicus. The experiment in a line: antiallergic activity by rat passive cutaneous anaphylaxis (PCA) assay when administered iv. Summed up: (§2)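 Male rats sensitized by id injection of diluted rat anti-ovalbumin reaginic serum (0.1 mL each side of shaved back). 24 h later, compound in saline was mixed with 5 mg ovalbumin in 0.5 mL 2% Evans Blue and given iv at 1 mL/kg. Blued-spot diameters were read 30 min later. Six rats per group; ED50 is 50% area reduction versus control, with 95% confidence limits.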

In test [3] the test system is Rattus norvegicus. Briefly: Antiallergic activity by rat passive cutaneous anaphylaxis (PCA) assay when administered iv;value ranges between (0.01-0.04.). Summed up: as §2
The subject of test [4] is Rattus norvegicus. Briefly: Antiallergic activity by rat passive cutaneous anaphylaxis (PCA) assay when administered per orally;value ranges between (0.7-1.6). The note with it: po. Summed up:
as §1

Test [5] deals with Rattus norvegicus. Briefly: Antiallergic activity by rat passive cutaneous anaphylaxis (PCA) assay when administered per orally;value ranges between (1.3-23). The note with it: po. Summed up: as §1
The subject of test [6] is Rattus norvegicus. The experiment in a line: Antiallergic activity by rat passive cutaneous anaphylaxis (PCA) assay when administered per orally;value ranges between (1.0-6.6). The note with it: po. Summed up:
as §1

Test [7] deals with Rattus norvegicus. Briefly: Antiallergic activity by rat passive cutaneous anaphylaxis (PCA) assay when administered perorally; value ranges between […]. The note with it: po. The method, boiled down: as §1
Test [8] relates to Rattus norvegicus. The experiment in a line: Antiallergic activity by rat passive cutaneous anaphylaxis (PCA) assay when administered per orally;value ranges between (4.67-21.77). The note with it: po. Summed up: as §1
The test system of test [9] is Rattus norvegicus. Briefly: Antiallergic activity by rat passive cutaneous anaphylaxis (PCA) assay when administered perorally. The note with it: po. The method, boiled down:
as §1

Test [10] concerns Rattus norvegicus. The experiment in a line: Antiallergic activity by rat passive cutaneous anaphylaxis (PCA) assay when administered per orally;value ranges between (0.91-5.2). The note with it: po. The method, boiled down:
as §1

The test system of test [11] is Rattus norvegicus. The experiment in a line: Antiallergic activity by rat passive cutaneous anaphylaxis (PCA) assay when administered per orally;value ranges between (3.44-9.04). The note with it: po. The method, boiled down:
as §1

Test [12] relates to Rattus norvegicus. The experiment in a line: Antiallergic activity by rat passive cutaneous anaphylaxis (PCA) assay when administered per orally;value ranges between (1.02-2.15). The note with it: po. The method, boiled down:
as §1

For test [13], the system named is Rattus norvegicus. The experiment in a line: Antiallergic activity by rat passive cutaneous anaphylaxis (PCA) assay when administered per orally;value ranges between( 0.5-2.9). The note with it: po. The method, boiled down:
as §1

Test [14] deals with Rattus norvegicus. Briefly: Antiallergic activity by rat passive cutaneous anaphylaxis (PCA) assay when administered per orally;value ranges between (0.18-1.48). The note with it: po. Summed up:
as §1

What is called ED50 is the dose at which the effect has come halfway, by size or by number of responders. Turning to `CCOC(=O)C(=O)Nc1nc(-c2cccc(OC)c2)cs1`, the 50% effective dose (ED50) with Rattus norvegicus [1] is about 20 mg/kg. With `CCOC(=O)C(=O)Nc1nc(-c2ccc(N3CCOCC3)cc2)cs1`, in the test with Rattus norvegicus [1], the 50% effective dose (ED50) is over 100 mg/kg. With `COc1ccccc1-c1csc(NC(=O)C(=O)O)n1`, the median effective dose (ED50) in the test with Rattus norvegicus [2] was over 1 mg/kg.

For the compound `O=C(O)C(=O)Nc1nc(-c2ccc(O)cc2)cs1`, the results for the 50% effective dose (ED50) in the test with Rattus norvegicus [2] and with Rattus norvegicus [1] were about 0.1 mg/kg and over 3 mg/kg, respectively. `CCOC(=O)C(=O)Nc1nc(-c2ccc(O)cc2)cs1`: in the test with Rattus norvegicus [1], the ED50 was about 15 mg/kg. `CCOC(=O)C(=O)Nc1nc(-c2ccccn2)cs1`: the ED50 with Rattus norvegicus [1] was about 10 mg/kg. The same measure, in the same setting: for `CCOC(=O)C(=O)Nc1nc(-c2ccc(Sc3ccccc3)cc2)cs1` the value was over 3 mg/kg. Turning to `CN(C)c1ccc(-c2csc(NC(=O)C(=O)O)n2)cc1`, the values for the ED50 in the test with Rattus norvegicus [3] and with Rattus norvegicus [4] were 0.02 mg/kg and 1.1 mg/kg, respectively.

In the test with Rattus norvegicus [1], `Cc1cc(C)c(-c2csc(NC(=O)C(=O)O)n2)c(O)c1.NCCO` had an ED50 of over 10 mg/kg. `CCOC(=O)C(=O)Nc1nc(-c2ccccc2OC)cs1`: the ED50 in the test with Rattus norvegicus [2] was about 1 mg/kg; in the test on Rattus norvegicus [1], over 30 mg/kg.

As to `O=C(O)C(=O)Nc1ncc(-c2ccccc2)s1`, the values for the ED50 with Rattus norvegicus [2] and in the test with Rattus norvegicus [5] were about 0.3 mg/kg and 4.03 mg/kg, respectively. `CCOC(=O)C(=O)Nc1nc(-c2ccc([N+](=O)[O-])cc2)cs1`: the 50% effective dose (ED50) in the test on Rattus norvegicus [1] was over 100 mg/kg. For the compound `CCOC(=O)C(=O)Nc1ncc(-c2ccccc2)s1`, the 50% effective dose (ED50) in the test with Rattus norvegicus [1] is about 10 mg/kg. Consider `NCCO.O=C(O)C(=O)Nc1nc(-c2cccc(O)c2)cs1`, for which the ED50 was about 0.1 mg/kg with Rattus norvegicus [2] and 3 mg/kg in the test with Rattus norvegicus [1]. Regarding `CCOC(=O)C(=O)Nc1nc(-c2ccc(Oc3ccccc3)cc2)cs1`, the median effective dose (ED50) with Rattus norvegicus [1] was over 30 mg/kg.

On to `CCOC(=O)C(=O)Nc1nc(-c2ccc(O)c(C(C)=O)c2)cs1`, for which, in the test with Rattus norvegicus [6], the 50% effect level (ED50) was put at a dose of 2.6 mg/kg.

`CCOC(=O)C(=O)Nc1nc(-c2ccccc2O)cs1` came in with an ED50 in the test on Rattus norvegicus [7] of 8.2 mg/kg.

Regarding `CCOC(=O)C(=O)Nc1nc(C)c(C)s1`, the ED50 with Rattus norvegicus [1] was over 10 mg/kg. In the test with Rattus norvegicus [1], `CCOC(=O)c1ccc(-c2csc(NC(=O)C(=O)OC)n2)cc1` yielded a 50% effective dose (ED50) of over 10 mg/kg. `CCOC(=O)C(=O)Nc1nc(-c2cc(OC)c(OC)c(OC)c2)cs1`: the 50% effect level with Rattus norvegicus [8] (ED50) was put at a dose of 14.5 mg/kg. `CCOC(=O)C(=O)Nc1ccc(-c2csc(NC(=O)C(=O)OCC)n2)cc1` gave a median effective dose (ED50) with Rattus norvegicus [1] of over 30 mg/kg. For the compound `COc1ccc(OC)c(-c2csc(NC(=O)C(=O)O)n2)c1.NCCO`, the ED50 in the test on Rattus norvegicus [2] was about 0.3 mg/kg; in the test with Rattus norvegicus [1] it was about 7 mg/kg.

As to `NC(=O)C(=O)Nc1nc(-c2ccccc2)cs1`, in the test with Rattus norvegicus [9], the ED50 was about 1 mg/kg.

The compound `CCOC(=O)C(=O)Nc1nc(-c2ccco2)cs1` had an ED50 in the test on Rattus norvegicus [10] of 2.2 mg/kg. As for `NCCO.NCCO.O=C(O)C(=O)Nc1ccc(-c2csc(NC(=O)C(=O)O)n2)cc1`, the 50% effective dose (ED50) with Rattus norvegicus [1] is over 10 mg/kg. The compound `CCOC(=O)C(=O)Nc1nc(-c2cccnc2)cs1` showed a median effective dose (ED50) in the test with Rattus norvegicus [1] of about 10 mg/kg. In the test with Rattus norvegicus [1], `CCOC(=O)C(=O)Nc1nc(-c2c(C)cc(C)cc2O)cs1` had an ED50 of about 10 mg/kg. Take `COc1cc(-c2csc(NC(=O)C(=O)O)n2)cc(OC)c1OC.NCCO`: the ED50 was determined as 5.8 mg/kg in the test on Rattus norvegicus [11] and 1 mg/kg with Rattus norvegicus [2]. In turn, `NC(=O)C(=O)Nc1nc(-c2ccc3c(c2)OCCO3)cs1` had a median effective dose (ED50) in the test on Rattus norvegicus [1] of over 30 mg/kg.

With `NC(=O)C(=O)Nc1nc(-c2ccc3c(c2)CCCC3)cs1`, the 50% effective dose (ED50) in the test with Rattus norvegicus [1] is over 10 mg/kg. Take `COc1ccc(-c2csc(NC(=O)C(=O)O)n2)cc1OC`: in the test with Rattus norvegicus [12], the 50% effect level (ED50) was put at a dose of 1.48 mg/kg. `CCOC(=O)C(=O)Nc1nc(-c2ccc(F)cc2)cs1` registered a median effective dose (ED50) with Rattus norvegicus [1] of over 10 mg/kg. On to `CCOC(=O)C(=O)Nc1nc(-c2ccc3c(c2)N(C(C)=O)c2ccccc2S3)cs1`, for which the 50% effective dose (ED50) in the test on Rattus norvegicus [1] is over 10 mg/kg. Same read-out and setting: for `CCOC(=O)C(=O)Nc1nc(-c2ccc3c(c2)CCCC3)cs1` the value was over 10 mg/kg. The compound `CCOC(=O)C(=O)Nc1nc(-c2ccncc2)cs1` had an ED50 in the test on Rattus norvegicus [13] of 1.2 mg/kg. Take `CCOC(=O)C(=O)Nc1nc(-c2ccc3c(c2)Sc2ccccc2S3)cs1`: in the test with Rattus norvegicus [1], the 50% effective dose (ED50) was over 10 mg/kg. As to `Cc1sc(NC(=O)C(=O)O)nc1-c1ccc2c(c1)OCCO2`, the ED50 in the test on Rattus norvegicus [14] worked out at 0.5 mg/kg. On to `O=C(O)C(=O)Nc1nc(-c2ccc(-c3ccccc3)cc2O)cs1`, for which the ED50 in the test on Rattus norvegicus [1] is over 30 mg/kg.
